# Bioassay records as filed in PubChem BioAssay.
# OX1R antag-1 – blocks the human orexin 1 receptor. inhibition, % at 6.6 µM. 330,000 tested, 1.8% active. AID 485270. O43613. OX1R-expressing cells, FRET antagonist read-out; in the data active = inhibition mostly above about 38%, no sharp cut-off; inactive = mostly below about 40%;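 note: 0% = agonist challenge alone and 100% = reference antagonist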
# Target sequence (O43613 whole entry, looked up): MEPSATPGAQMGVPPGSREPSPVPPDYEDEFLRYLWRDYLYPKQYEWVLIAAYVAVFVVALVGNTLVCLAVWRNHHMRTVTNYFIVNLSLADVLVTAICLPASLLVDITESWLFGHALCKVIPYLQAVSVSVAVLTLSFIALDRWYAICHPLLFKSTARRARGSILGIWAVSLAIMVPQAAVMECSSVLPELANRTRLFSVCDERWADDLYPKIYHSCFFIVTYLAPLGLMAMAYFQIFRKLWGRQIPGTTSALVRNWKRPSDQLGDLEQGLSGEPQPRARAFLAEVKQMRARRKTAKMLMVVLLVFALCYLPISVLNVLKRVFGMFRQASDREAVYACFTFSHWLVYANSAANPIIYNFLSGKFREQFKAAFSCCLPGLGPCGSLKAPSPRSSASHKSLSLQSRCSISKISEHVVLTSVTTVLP
# CHO parental Ca – counter-screen: ATP calcium response change in parental CHO cells | 330,000 tested, 0.63% active | parental CHO-K1, ATP-induced calcium, Fluo-8 fluorescence | AID 463079 | inhibition, % at 5.6 µM;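 active = inhibition above that plate's mean sample inhibition plus 3 SD, cut at about 26% in these data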;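 note: 0% = ATP-challenged DMSO wells and 100% = DMSO wells without ATP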
#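 test system = CHO parental line | reagent = ATP stimulus | measured by = intracellular calcium via Fluo-8 no-wash fluorescent dye | control set = ATP and no-ATP DMSO wells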
# TAAR1 agonist – agonists of human TAAR1 | CHO RD-HGA16 TAAR1, Fluo-8 calcium fluorescence; vehicle wells 0%, saturating PEA agonist 100% | AID 624467 | 360,000 tested, 0.99% active | activation, % at 3 µM;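 active = activation above the mean activation of all test compounds in the run plus 3 SD, cut at about 38% in these data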
#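 test system = CHO RD-HGA16 cells carrying human TAAR1 plus Gα16 | schedule = 17-24 h seeding, 75 min 37 °C dye, 30 min RT | compound dosing = 3 µM single concentration | control set = DMSO and PEA EC100 | replicates = n 1 | signal = Fluo-8 fluorescence, 5 s baseline then 140 s kinetic read | measure = percent activation vs PEA EC100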
# GPR7 antagonist – blocks human GPR7 receptor signaling; P48145; GPR7-expressing cells, fluorescence antagonist assay; inhibition, % at 4.4 µM; 290,000 tested, 1.1% active; in the data active = inhibition above about 16%, passing the limit was not always enough;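 note: cells stimulated with the agonist NPW; 0% = agonist with vehicle and 100% = vehicle without agonist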
# TAAR1 antagonist – human TAAR1 antagonism; 360,000 tested, 1.5% active; CHO RD-HGA16 TAAR1, Fluo-8 calcium fluorescence, antagonist; AID 624466; inhibition, % at 3 µM; Q96RJ0;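 active = inhibition above a per-plate cutoff, the mean inhibition of test compounds on that plate plus 3 SD, cut at about 49% in these data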;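 note: 0% = DMSO plus EC80 beta-PEA response and 100% = DMSO alone without agonist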
#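 Test system: CHO RD-HGA16 cells bearing hTAAR1 | Reagent: β-PEA, EC80 | Compound dosing: 3 µM, single point | Schedule: Dye loading 75 min at 37 °C, then 30 min room temperature | Signal: Calcium fluorescence with Fluo-8 | Evaluation: Percent inhibition of PEA-evoked calcium signal, max/basal emission ratio | Control set: DMSO-only wells and EC80 β-PEA-stimulated wells | Repeats: Singlicate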
# OX1R antag-2 – blocks the human orexin 1 receptor. 330,000 tested, 0.43% active. CHO/OX1R cells, Fluo-8 calcium fluorescence, orexin A. inhibition, % at 5 µM;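 active = inhibition above its plate's threshold, mean inhibition of all tested compounds on the plate plus 3 SD, cut at about 37% in these data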;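 note: 0% = orexin A challenge wells and 100% = SB-334867-A antagonist wells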
# * = called active by the depositor; · = not tested or not shown. The list is not random: actives were taken first. Their share in the collection is about 4.6%.
SMILES,OX1R antag-1,CHO parental Ca,TAAR1 agonist,GPR7 antagonist,TAAR1 antagonist,OX1R antag-2
Cc1ccc(C(=O)CSc2nc3ccccc3c(=O)[nH]2)cc1C,48*,-29,3,-9,20,-8
CC(CCC(C)C(C)(C)C)[C@@H]1CC[C@H]2C3C[C@H](OS(O)(=S)=S)[C@H]4C[C@H](OS(O)(=S)=S)[C@@H](OS(O)(=S)=S)C[C@]4(C)[C@H]3CC[C@]12C (stereo not given in full) (tested in a mixture with another compound),66*,84*,·,·,·,101*
COc1ccccc1N1CCN(C(=O)c2cc3c(C)nc4ccccc4c3o2)CC1,23,-12,5,-17,54*,-15
COC(=O)Cn1c(=NC(=O)c2cc(OC)cc(OC)c2)sc2cc(OC)ccc21,20,-4,6,3,4,-15
O=[N+]([O-])c1ccc(N2CCCC2)nc1,42*,-15,1,-2,-18,-5
Cc1nnc2nc(N)[nH]n2c1=O,·,·,5,·,-2,·
N#Cc1cc([N+](=O)[O-])ccc1NC(=O)COC(=O)C12CC3CC(CC(C3)C1)C2,33,-10,·,-9,·,-26
O=c1[nH]nc(-c2ccc(NCCCO)c([N+](=O)[O-])c2)c2ccccc12,27,1,2,3,-3,-16
N/C(=N\c1nc2ccccc2o1)NC(=O)c1ccccc1,11,-34,16,4,-5,-28
CCOC(=O)C1(Cc2ccccc2)CCN(Cc2cn(CC(=O)OC)c3ccccc23)CC1,7,-3,4,32*,2,-25
CCCCCCCCCCC(C(=O)O)C1(C(=O)O)CCC(=O)O1 (stereo not given),·,·,1,·,0,·
COc1cccc(/C=N/Nc2snc(SC)c2C#N)c1,67*,-7,42*,-4,18,4
Cc1c(O)ccc(/C=N/Nc2nc(-c3cccnc3)nc3ccccc23)c1O,45,-5,18,-9,74*,-17
CCc1nnc(NC(=O)c2ccc(Cl)c(S(=O)(=O)N3CCc4ccccc43)c2)s1,60,13,13,10,20,-1
O=C(CCSc1nc2ccccc2s1)N/N=C/c1c(O)ccc2ccccc12,61*,6,3,-1,28,9
CCOC(=O)N1CCN(C2=C(NS(=O)(=O)c3ccc(Br)cc3)C(=O)c3ccccc3C2=O)CC1,·,·,0,·,6,·
COc1cc(OC)cc(C(=O)Nc2nc(CC(=O)NCc3ccc(F)cc3)cs2)c1,22,-22,8,·,50*,-10
Cn1ccnc1SCC(=O)Nc1cc(S(=O)(=O)N2CCOCC2)ccc1Cl,16,-18,1,-12,18,-19
Oc1c(Cl)cc(Cl)cc1Sc1cc(Cl)cc(Cl)c1O,60*,101*,·,2,·,73*
COc1ccc(C(=O)Nc2cccc3cccnc23)cc1OC,49*,-15,8,0,-5,-15
Cc1cc(C)cc(N(CC(=O)Nc2ccccc2)C2=NC3CS(=O)(=O)CC3S2)c1 (stereo not given),61*,-12,7,-3,-7,5
O=C(Nc1ccccc1N1CCN(C(=O)c2ccc(Cl)cc2)CC1)c1cccc([N+](=O)[O-])c1,20,-14,7,5,51*,-9
C/C(=N/NC(=O)CN(c1ccccc1)S(=O)(=O)c1ccccc1)c1ccccc1O,50*,0,1,-2,-4,-24
CC(=O)Oc1ccc(/C=C2/Oc3ccccc3C2=O)cc1,6,49*,1,-1,-17,35
CCc1ccc(NC(=O)C2CCN(S(=O)(=O)c3ccc4c(c3)CC(C)N4C(C)=O)CC2)cc1 (stereo not given),19,36*,11,21*,50*,-15
SMILES,OX1R antag-1,CHO parental Ca,TAAR1 agonist,GPR7 antagonist,TAAR1 antagonist,OX1R antag-2
CCOc1ccc(N=Cc2ccc3ccccc3c2)cc1,2,-4,3,-8,1,2
O=C(CSc1nnc(-c2ccncc2)o1)Nc1ccc(F)c(F)c1,2,-8,15,·,3,3
CC(C)c1ccc(/C=C/C(=O)Nc2nc3ccc([N+](=O)[O-])cc3s2)cc1,18,0,12,-12,-14,-11
O=C(CSc1ncc(-c2ccc(F)cc2)n1Cc1ccco1)Nc1ccc2c(c1)OCO2,43,38*,21,29*,34,29
CN(C[C@H](Cc1ccccc1)N(C[C@@H](Cc1cccc2ccccc12)N(CCc1ccccc1)N=O)N=O)N=O,37,-17,41*,-14,7,-10
COc1ccc(CCC(C)NCc2ccc(Cl)c(Cl)c2)cc1 (stereo not given),7,2,21,14,1,-20
O=C(N[C@H](C(=O)N1CCC[C@H]1C(=O)NCCc1ccccc1Cl)c1ccccc1)C1CC1,·,·,37,·,12,·
CCOC(=O)c1sc(C)c2c(=O)n(CC)nnc12,63*,-9,11,-1,5,7
CCOC(=O)N1CCN(CC(=O)Nc2ccc(F)c(F)c2)CC1,6,-11,3,-7,-30,-11
COC(=O)Nc1ccc(S(=O)(=O)Nc2ccc(C)cc2)cc1,·,·,·,0,·,·
COc1ccccc1C(=O)Nc1ccc2c(c1)nc1n2CCSC1,54*,-12,3,-9,7,8
COc1ccccc1CCNC(=O)C(=O)NCC1OCCCN1S(=O)(=O)c1cc(C)ccc1C (stereo not given),66*,-24,6,-6,5,11
O=C1N(Cc2ccccc2)c2ccc(Br)cc2[C@]12C[C@H](O)CO2,·,·,0,·,-21,·
O=C1c2ccccc2C(=O)N1Nc1ccc([N+](=O)[O-])cc1[N+](=O)[O-],68*,-7,1,-6,12,-21
O=C(COc1ncnc2ccccc12)Nc1cccc([N+](=O)[O-])c1,14,-1,0,4,-5,2
COC(=O)C1=C(C)N(Cc2ccc(Br)cc2)C(=S)NC1c1ccc(OC)cc1 (stereo not given),·,·,-1,·,26,·
CC(=O)Nc1ccc(Nc2ncnc(N)c2[N+](=O)[O-])cc1,37*,-6,22,-13,-7,-11
C[C@@H]1CN([C@@H](C)CO)C(=O)CCCn2cc(nn2)CO[C@H]1CN(C)C(=O)Nc1ccc2c(c1)OCCO2,·,·,1,·,-2,·
COc1ccc(N2CCN(C(=O)Cc3csc(NC(=O)Nc4ccccc4OC)n3)CC2)cc1,4,-17,12,·,50*,-27
O=C(CC(c1ccccc1)(c1ccccc1)c1ccccc1)N[C@@H](Cc1ccc(O)cc1)C(=O)O,50*,-16,-1,-20,6,-2
Cn1c(CSCc2ccc(Cl)c(Cl)c2)nnc1SCC(=O)Nc1nccs1,33,-7,40*,10,62*,1
CN(CC(=O)Nc1cccc(F)c1)C(=O)c1ccccc1OCC(=O)Nc1cccc(C(F)(F)F)c1,17,-20,19,·,82*,-2
CC(=O)C1=CCC(c2ccccc2)N(S(C)(=O)=O)C1 (stereo not given),·,·,0,·,-9,·
COc1cc(CCc2ccccc2)c(C(=O)O)c(O)c1C/C=C(/C)CCC=C(C)C,15,46*,-1,·,53*,23
